Test results published in ChEMBL document CHEMBL1154595, “Discovery of selective nonpeptidergic neuropeptide FF2 receptor agonists” (J Med Chem, 2009).
The source made the active and inactive calls.

How the values were obtained:
[1] = biological target: T1, Neuropeptide FF receptor 1 (Homo sapiens, UniProt Q9GZQ6); assay: Agonist activity at human NPFF1 receptor expressed in cells assessed as beta-galactosidase levels at […] after 5 days; assay type: functional, cell-based
[2] = biological target: T2, Neuropeptide FF receptor 2 (Homo sapiens, UniProt Q9Y5X5); assay: Agonist activity at human NPFF2 receptor expressed in cells assessed as beta-galactosidase levels at […] after 5 days; assay type: functional, cell-based
[3] = biological target: T2, Neuropeptide FF receptor 2; assay: Agonist activity at human NPFF2 receptor expressed in cells assessed as beta-galactosidase levels after 5 days; assay type: functional, cell-based
Procedure, shortened: (§1)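 Functional R-SAT assay at human NPFF1 and NPFF2 receptors in agonist mode. Dose-response curves were built from seven concentrations, each tested in triplicate. Values are mean ± SEM of at least three independent experiments.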

[4] = biological target: T1, Neuropeptide FF receptor 1; assay: Agonist activity at human NPFF1 receptor expressed in cells assessed as beta-galactosidase levels after 5 days; assay type: functional, cell-based; procedure, shortened: as §1
[5] = Clearance in rat liver microsomes; assay type: ADME, Microsome
Procedure, shortened: (§2)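 Stability was measured in human and in rat liver microsomes. Clearance is reported in μL/(min·mg) and related to liver blood flow.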

[6] = Oral bioavailability in Sprague-Dawley rat; assay type: ADME, organism-based; settings: in vivo
[7] = Dissociation constant, pKa of the compound; assay type: physicochemical
[8] = Distribution coefficient, log D of the compound; assay type: physicochemical; settings: octanol/water
[9] = Clearance in human liver microsomes; assay type: ADME, Microsome; procedure, shortened: as §2
[10] = Lipophilicity, log P of the compound; assay type: physicochemical; settings: octanol/water
[11] = Half life in Sprague-Dawley rat; assay type: ADME, organism-based; settings: in vivo
Rattus norvegicus [12] = assay: Antiallodynic activity in Sprague-Dawley rat Kim-Chung model of neuropathic pain assessed mechanical-stimuli induced paw withdrawal threshold at 10 mg/kg; assay type: functional, organism-based; set-up: dose 10 mg/kg
Procedure, shortened: (§3)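 Rats underwent spinal nerve ligation (SNL), with sham-operated rats also used. Tactile allodynia was defined as a significant reduction in paw withdrawal threshold to mechanical stimuli.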

[13] = biological target: T1, Neuropeptide FF receptor 1; assay: Antagonist activity at human NPFF1 receptor expressed in HEK293T cells assessed as inhibition of PGE2-induced cAMP release; assay type: functional, cell-based; settings: HEK-293T
[14] = Activity at alpha-adrenergic receptor
Rattus norvegicus [15] = assay: Antiinflammatory activity in ip dosed Sprague-Dawley rat assessed as inhibition of carrageenan-induced thermal hypersensitivity by hotplate test; assay type: functional, organism-based
Procedure, shortened: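 Acute inflammatory pain was produced in rats by carrageenan. Thermal hypersensitivity was measured by hot plate test on a metal plate held at 52 °C.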

Rattus norvegicus [16] = assay: Antiinflammatory activity in ip dosed Sprague-Dawley rat assessed as inhibition of carrageenan-induced paw edema; assay type: functional, organism-based
[17] = biological target: T2, Neuropeptide FF receptor 2; assay: Agonist activity at human NPFF2 receptor expressed in HEK293T cells assessed as inhibition of PGE2-induced cAMP release; settings: HEK-293T
[18] = biological target: T1, Neuropeptide FF receptor 1; assay: Agonist activity at human NPFF1 receptor expressed in HEK293T cells assessed as inhibition of PGE2-induced cAMP release; set-up: Activity: scale not given: the % may be the effect or the level left; settings: HEK-293T
Rattus norvegicus [19] = assay: Antiallodynic activity in Sprague-Dawley rat Kim-Chung model of neuropathic pain assessed mechanical-stimuli induced paw withdrawal threshold at 30 mg/kg; assay type: functional, organism-based; set-up: dose 30 mg/kg; procedure, shortened: as §3
Rattus norvegicus [20] = organism: Rattus norvegicus; assay: Antiallodynic activity in Sprague-Dawley rat Kim-Chung model of neuropathic pain assessed mechanical-stimuli induced paw withdrawal threshold; assay type: functional, organism-based; procedure, shortened: as §3
Rattus norvegicus [21] = organism: Rattus norvegicus; assay: Antiallodynic activity in Sprague-Dawley rat Kim-Chung model of neuropathic pain assessed mechanical-stimuli induced paw withdrawal threshold in presence of […]-antagonist dansyl-PQR-amide; assay type: functional, organism-based
Procedure, shortened: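 Rats with spinal nerve ligation, plus sham-operated rats. Tactile allodynia was scored as a significant reduction in paw withdrawal threshold. The selective NPFF1 antagonist dansylPQRamide was given at 30 mg/kg ip alongside the test agonist, with systemic dosing.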

T1 sequence (Q9GZQ6 whole entry): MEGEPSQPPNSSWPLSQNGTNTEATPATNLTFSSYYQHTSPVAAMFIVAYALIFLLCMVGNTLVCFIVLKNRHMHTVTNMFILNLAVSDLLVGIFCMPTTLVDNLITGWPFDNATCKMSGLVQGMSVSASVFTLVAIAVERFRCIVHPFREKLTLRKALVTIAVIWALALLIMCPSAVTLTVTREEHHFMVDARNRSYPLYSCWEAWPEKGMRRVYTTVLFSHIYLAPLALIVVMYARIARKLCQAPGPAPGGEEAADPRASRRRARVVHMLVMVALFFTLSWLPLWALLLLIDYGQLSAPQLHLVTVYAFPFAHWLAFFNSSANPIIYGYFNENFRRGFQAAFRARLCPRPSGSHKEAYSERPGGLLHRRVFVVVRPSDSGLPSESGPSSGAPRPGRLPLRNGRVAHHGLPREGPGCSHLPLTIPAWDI
T2 sequence (Q9Y5X5 whole entry): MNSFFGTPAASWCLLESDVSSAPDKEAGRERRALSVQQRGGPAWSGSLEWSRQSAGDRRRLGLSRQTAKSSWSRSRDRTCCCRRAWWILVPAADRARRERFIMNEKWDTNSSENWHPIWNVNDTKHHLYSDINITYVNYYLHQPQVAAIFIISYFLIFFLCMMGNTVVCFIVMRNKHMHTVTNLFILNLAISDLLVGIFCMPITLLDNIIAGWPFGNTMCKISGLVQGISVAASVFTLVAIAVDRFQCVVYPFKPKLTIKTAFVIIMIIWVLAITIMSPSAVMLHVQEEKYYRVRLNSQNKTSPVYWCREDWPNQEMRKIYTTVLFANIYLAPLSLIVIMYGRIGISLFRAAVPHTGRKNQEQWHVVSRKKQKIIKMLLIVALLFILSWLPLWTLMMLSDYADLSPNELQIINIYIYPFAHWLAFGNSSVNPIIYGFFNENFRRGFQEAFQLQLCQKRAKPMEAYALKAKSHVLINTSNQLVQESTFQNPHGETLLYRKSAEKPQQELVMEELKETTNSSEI

| Compound | Efficacy [1] | Efficacy [2] | EC50 [3] | EC50 [4] | also measured |
| --- | --- | --- | --- | --- | --- |
| N=C(N)N/N=C/c1ccc(Br)c(Br)c1 | inactive | 90% |  |  |  |
| N=C(N)N/N=C(\c1ccccc1)c1ccc(Cl)c(Cl)c1 | 46% | 63% | 794 nM | 794 nM |  |
| Cn1c(/C=N/NC(=N)N)ccc1-c1ccccc1C(F)(F)F | 36% | 72% | 126 nM | 316 nM |  |
| CCCCCNC(=N)N/N=C/c1c[nH]c2ccc(OC)cc12 |  |  |  |  | Activity [1]: inactive; Activity [2]: inactive |
| CC(C)c1ccccc1-c1ccc(/C=N/NC(=N)N)o1 | 62% | 70% | 200 nM | 158 nM |  |
| N=C(N)N/N=C/c1ccc(-c2ccccc2C(F)(F)F)s1 | 44% | 55% | 158 nM | 126 nM |  |
| NC(N)=N/N=C/c1ccc(Cl)c(Cl)c1 |  |  | 1000 nM |  | microsomal CLint [5]: 18 µL/min/mg; bioavailability [6]: 43%; pKa [7]: 8.4; logD [8]: 1.8; microsomal CLint [9]: 26 µL/min/mg; logP [10]: 2.8; half-life [11]: 2.5 h |
| N=C(N)N/N=C/c1ccc(Cl)c(Cl)c1 | 18% | 68% |  |  | Activity (Rattus norvegicus [12]): Active; Activity [13]: inactive; Activity [14]: inactive; Activity (Rattus norvegicus [15]): Dose-dependent effect; Activity (Rattus norvegicus [16]): inactive |
| N=C(N)N/N=C/c1ccc(Cl)c(C(F)(F)F)c1 | 46% | 114% |  | > 3160 nM | Efficacy [17]: 89%; Activity [18]: 42%; Activity (Rattus norvegicus [15]): Dose-dependent effect; Activity (Rattus norvegicus [19]): Active; Activity (Rattus norvegicus [16]): inactive |
| C/C(=N\NC(=N)N)c1ccc(Cl)c(C(F)(F)F)c1 | inactive | 66% | 398 nM |  |  |
| N=C(N)N/N=C/c1ccc(-c2ccccc2C(F)(F)F)o1 | 55% | 73% | 100 nM | 39.8 nM | Efficacy [17]: 114%; Efficacy [18]: 93%; Activity (Rattus norvegicus [20]): inactive |
| C/C(=N\N=C(N)N)c1ccc(Cl)c(Cl)c1 | inactive | 64% | 501 nM |  |  |
| N=C(N)N/N=C/c1c(Cl)cccc1Cl |  |  |  |  | Activity [1]: inactive; Activity [2]: inactive |
| CN(C)c1cccc2c(S(=O)(=O)N3CCC[C@H]3C(=O)N[C@@H](CCC(N)=O)C(=O)N[C@@H](CCCNC(=N)N)C(N)=O)cccc12 |  |  |  |  | Activity (Rattus norvegicus [21]): Active |
| Cc1ccccc1-c1ccc(/C=N/NC(=N)N)o1 | 55% | 90% | 100 nM | 79.4 nM |  |
